In assay [1] the target is T1, Mas-related G-protein coupled receptor member X2 (Homo sapiens) (UniProt Q96LB1).
T1 sequence (whole entry): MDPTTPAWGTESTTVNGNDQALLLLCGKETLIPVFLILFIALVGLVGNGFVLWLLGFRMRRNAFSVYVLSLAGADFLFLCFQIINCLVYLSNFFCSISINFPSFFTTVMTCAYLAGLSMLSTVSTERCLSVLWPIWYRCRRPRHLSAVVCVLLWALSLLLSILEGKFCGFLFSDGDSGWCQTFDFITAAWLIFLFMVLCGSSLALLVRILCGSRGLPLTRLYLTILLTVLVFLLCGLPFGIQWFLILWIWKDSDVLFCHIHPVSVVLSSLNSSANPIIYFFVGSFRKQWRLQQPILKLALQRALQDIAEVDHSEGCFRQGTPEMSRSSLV
Description: Agonist activity at MRGPRX2 receptor in human LAD2 cells assessed as increase in intracellular calcium release by FLIPR assay. Type of assay: functional, cell-based. As to conditions: filed as agonist. In outline: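 LAD2 human mast cells seeded 50,000/well in Tyrode's buffer with calcium dye, 1 h before drug; 10 s baseline, drug added, fluorescence followed 120 s; expressed as fold calcium release over baseline; n=3 in triplicate.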
For orientation: Calcium flux is commonly read through the fluorescence of an indicator in the cells.

The target in assay [2] is T1, Mas-related G-protein coupled receptor member X2 (Homo sapiens). Description: Agonist activity at MRGPRX2 (unknown origin) expressed in HTLA cells assessed as induction of beta-arrestin 2 recruitment at 10 uM incubated for 18 to 24 hrs by PRESTO-Tango assay. Type of assay: functional, cell-based. As to conditions: filed as agonist, time 18-24 hrs. In outline:
(§1)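 β-arrestin2 recruitment by PRESTO-Tango: HTLA cells transiently transfected (calcium phosphate) with codon-optimized MRGPRX2-Tango (WT or point mutant) or MRGPRB2-Tango, plated next day 20,000 cells/well on poly-L-lysine; drug in HBSS/20 mM HEPES/0.3% BSA pH 7.4 for 18–24 h; Bright-Glo luminescence (RLU); curves n=3 in triplicate, mutants n=4 in triplicate.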
A general note: Activated receptors often draw arrestin, which recruitment assays turn into a signal.

For assay [3] the target is unchanged. The assay is described as follows: Agonist activity at MRGPRX2 receptor in human LAD2 cells transfected with MRGPRX2 siRNA assessed as increase in degranulation incubated for 30 mins by beta-hexosaminidase assay. Type of assay: functional, cell-based. In a few lines: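 LAD2 cells (1.2 million/well) transfected with 25 nM MRGPRX2 siRNA pool or non-targeting pool, 72 h; 200,000 cells taken for β-hexosaminidase assay with EC80 concentration of agonist, 30 min 37°C; knockdown checked by qRT-PCR on 1 million cells; fold change % degranulation versus DMSO; two-way ANOVA with Sidak test.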

Assay [4] has as its target Alpha-2C adrenergic receptor (Homo sapiens) (UniProt P18825). Description: Agonist activity at ADRA2C receptor (unknown origin). In a few lines: (§2)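 PRESTO-Tango β-arrestin2 recruitment; HTLA cells (HEK-T stably expressing β-arrestin2-TEV and tTA-dependent luciferase) transfected by calcium phosphate with receptor-Tango construct, replated next day at 20,000 cells/well; compounds in HBSS/20 mM HEPES/0.3% BSA pH 7.4, 18–24 h; Bright-Glo luminescence after 15 min RT, read as RLU; ≥2-fold over basal scored active.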

Assay [5] deals with 5-hydroxytryptamine receptor 1A (Homo sapiens) (UniProt P08908). Description: Agonist activity at HTR1A receptor (unknown origin). Type of assay: functional. In a few lines:
as §2

The target in assay [6] is Pituitary adenylate cyclase-activating polypeptide type I receptor (Homo sapiens) (UniProt P41586). The assay is described as follows: Agonist activity at ADCYAP1 receptor (unknown origin). In outline: as §2
The target of assay [7] is T2, Mas-related G-protein coupled receptor member X2 (Homo sapiens, UniProt Q96LB1).
T2 sequence (Q96LB1 whole entry): T1 sequence (whole entry)
Description: Agonist activity at MRGPRX2 (unknown origin) expressed in HTLA cells assessed as induction of beta-arrestin 2 recruitment incubated for 18 to 24 hrs by PRESTO-Tango assay. Type of assay: functional, cell-based.

Assay [8] concerns the target Muscarinic acetylcholine receptor M2 (Homo sapiens) (UniProt P08172). Description: Agonist activity at CHRM2 receptor (unknown origin). Type of assay: functional. In a few lines:
as §2

Assay [9] addresses 5-hydroxytryptamine receptor 2A (Homo sapiens) (UniProt P28223). The assay is described as follows: Agonist activity at HTR2 receptor (unknown origin). Type of assay: functional. In a few lines: as §2
Assay [10] deals with Beta-3 adrenergic receptor (Homo sapiens) (UniProt P13945). The assay is described as follows: Agonist activity at ADRB3 receptor (unknown origin). In kind it is functional. In outline:
as §2

Assay [11] has as its target T2, Mas-related G-protein coupled receptor member X2. The assay is described as follows: Agonist activity at N-terminal Flag-tagged human MRGPRX2 receptor expressed in tetracycline-induced FLP-IN/T-REX 293 cells assessed as increase in intracellular calcium release by FLIPR assay. In kind it is functional, cell-based.
The target in assay [12] is Lutropin-choriogonadotropic hormone receptor (Homo sapiens) (UniProt P22888). Description: Agonist activity at LHCGR (unknown origin). In kind it is functional. In outline:
as §2

Assay [13] concerns the target Prosaposin receptor GPR37 (Homo sapiens) (UniProt O15354). The assay is described as follows: Agonist activity at GPR37 receptor (unknown origin). In kind it is functional. In a few lines:
as §2

Assay [14] deals with Glucose-dependent insulinotropic receptor (Homo sapiens) (UniProt Q8TDV5). Description: Agonist activity at GPR119 receptor (unknown origin). In kind it is functional. In outline: as §2
The target of assay [15] is Proteinase-activated receptor 2 (Homo sapiens) (UniProt P55085). The assay is described as follows: Agonist activity at F2R-L1 receptor (unknown origin). In a few lines: as §2
Assay [16] concerns the target G-protein coupled receptor 15 (Homo sapiens) (UniProt P49685). Description: Agonist activity at GPR15 receptor (unknown origin). Type of assay: functional. In outline: as §2
The target in assay [17] is D(4) dopamine receptor (Homo sapiens) (UniProt P21917). The assay is described as follows: Agonist activity at DRD4 receptor (unknown origin). Type of assay: functional. In outline: as §2
Assay [18] concerns the target Melanin-concentrating hormone receptor 2 (Homo sapiens) (UniProt Q969V1). The assay is described as follows: Agonist activity at MCHR2 receptor (unknown orgini). Type of assay: functional. In a few lines:
as §2

Assay [19] addresses Alpha-1A adrenergic receptor (Homo sapiens) (UniProt P35348). The assay is described as follows: Agonist activity at ADRA1A receptor (unknown origin). Type of assay: functional. In a few lines: as §2
For assay [20], the target named is T1, Mas-related G-protein coupled receptor member X2 (Homo sapiens). The assay is described as follows: Agonist activity at MRGPRX2 receptor in human LAD2 cells assessed as increase in degranulation incubated for 30 mins by beta-hexosaminidase assay. As to conditions: filed as agonist. Type of assay: functional, cell-based. In a few lines:
(§3)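 β-Hexosaminidase release: LAD2 cells in fresh medium 18 h, washed in Tyrode's buffer pH 7.4, 10,000 cells/well; drug (single concentration or 8-point curve) added in triplicate, 30 min 37°C; supernatant and Triton X-100 lysate each reacted with NAG in citrate pH 4.5 for 90 min 37°C, stopped with carbonate pH 10, A405; % release = released/total ×100, minus vehicle.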

Assay [21] addresses Gastrin-releasing peptide receptor (Homo sapiens) (UniProt P30550). The assay is described as follows: Agonist activity at GRPR (unknown origin). In kind it is functional. In outline:
as §2

Assay [22] deals with Cannabinoid receptor 2 (Homo sapiens) (UniProt P34972). Description: Agonist activity at CNR2 receptor (unknown origin). In kind it is functional. In outline: as §2
The target of assay [23] is Beta-1 adrenergic receptor (Homo sapiens) (UniProt P08588). The assay is described as follows: Agonist activity at ADRB1 receptor (unknown origin). Type of assay: functional. In outline: as §2
Assay [24] concerns the target Glucagon-like peptide 1 receptor (Homo sapiens) (UniProt P43220). The assay is described as follows: Agonist activity at GLP1R (unknown origin). Type of assay: functional. In a few lines:
as §2

Assay [25] addresses Alpha-1D adrenergic receptor (Homo sapiens) (UniProt P25100). The assay is described as follows: Agonist activity at ADRA1D receptor (unknown origin). Type of assay: functional. In outline: as §2
The target in assay [26] is Alpha-1B adrenergic receptor (Homo sapiens) (UniProt P35368). Description: Agonist activity at ADRA1B receptor (unknown origin). Type of assay: functional. In outline:
as §2

Assay [27] deals with Type-1 angiotensin II receptor (Homo sapiens) (UniProt P30556). The assay is described as follows: Agonist activity at AGTR1 receptor (unknown origin). In kind it is functional. In a few lines: as §2
The test system of assay [28] is HTLA. Description: Agonist activity at MRGPRX2 D184E mutant (unknown origin) expressed in HTLA cells assessed as induction of beta-arrestin 2 recruitment incubated for 18 to 24 hrs by PRESTO-Tango assay. Type of assay: cell-based. Conditions: Homo sapiens, time 18-24 hrs. In a few lines: as §1
Assay [29] concerns HTLA. The assay is described as follows: Agonist activity at MRGPRX2 E164D mutant (unknown origin) expressed in HTLA cells assessed as induction of beta-arrestin 2 recruitment incubated for 18 to 24 hrs by PRESTO-Tango assay. Conditions: Homo sapiens, filed as agonist, time 18-24 hrs. Type of assay: cell-based. In outline:
as §1

Assay [30] has as its target T1, Mas-related G-protein coupled receptor member X2 (Homo sapiens). The assay is described as follows: Agonist activity at N-terminal Flag-tagged human MRGPRX2 receptor expressed in HEK-T cells assessed as increase in intracellular calcium release by FLIPR assay. As to conditions: HEK-T cell. In kind it is functional, cell-based. In a few lines: (§4)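 FLIPR calcium: FLP-IN/T-REX HEK-293-T stable line with N-terminal FLAG codon-optimized receptor, induced 24 h with 1 μg/mL tetracycline in 1% dialyzed FBS (uninduced cells as control); FLIPR calcium dye plus 2.5 mM probenecid 1 h 37°C; 10 s baseline, then drug in HBSS/20 mM HEPES/probenecid pH 7.4, 16-point curve 10 μM to 0.003 nM; fluorescence 120 s; fold over basal, n=3 triplicate.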

For assay [31] the target is unchanged. The assay is described as follows: Agonist activity at N-terminal Flag-tagged human MRGPRX2 receptor expressed in tetracycline-induced HEK-T cells assessed as increase in intracellular calcium release by FLIPR assay. Type of assay: functional, cell-based. Conditions: HEK-T cell, filed as agonist. In a few lines:
as §4

Assay [32] has the same target. The assay is described as follows: Agonist activity at MRGPRX2 receptor in human LAD2 cells assessed as increase in degranulation incubated for 30 mins in presence of naloxone by beta-hexosaminidase assay. Type of assay: functional, cell-based. In outline: as §3

SMILES strings stand for the structures. Calls of active or inactive are those of the source. The rule behind the calls is not given here.

Sequence of Beta-3 adrenergic receptor (Homo sapiens) (P13945 whole entry, looked up): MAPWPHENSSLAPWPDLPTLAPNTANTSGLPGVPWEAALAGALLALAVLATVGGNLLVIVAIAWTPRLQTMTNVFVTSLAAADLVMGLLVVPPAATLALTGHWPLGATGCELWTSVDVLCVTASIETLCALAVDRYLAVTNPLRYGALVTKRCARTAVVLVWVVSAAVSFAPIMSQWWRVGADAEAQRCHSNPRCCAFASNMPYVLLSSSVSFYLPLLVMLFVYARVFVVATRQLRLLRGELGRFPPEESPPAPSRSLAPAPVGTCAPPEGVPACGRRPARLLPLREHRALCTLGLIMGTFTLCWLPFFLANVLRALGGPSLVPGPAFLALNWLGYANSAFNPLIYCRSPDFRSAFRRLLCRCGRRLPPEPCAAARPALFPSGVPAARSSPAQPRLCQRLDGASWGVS
Sequence of Alpha-1A adrenergic receptor (Homo sapiens) (P35348 whole entry): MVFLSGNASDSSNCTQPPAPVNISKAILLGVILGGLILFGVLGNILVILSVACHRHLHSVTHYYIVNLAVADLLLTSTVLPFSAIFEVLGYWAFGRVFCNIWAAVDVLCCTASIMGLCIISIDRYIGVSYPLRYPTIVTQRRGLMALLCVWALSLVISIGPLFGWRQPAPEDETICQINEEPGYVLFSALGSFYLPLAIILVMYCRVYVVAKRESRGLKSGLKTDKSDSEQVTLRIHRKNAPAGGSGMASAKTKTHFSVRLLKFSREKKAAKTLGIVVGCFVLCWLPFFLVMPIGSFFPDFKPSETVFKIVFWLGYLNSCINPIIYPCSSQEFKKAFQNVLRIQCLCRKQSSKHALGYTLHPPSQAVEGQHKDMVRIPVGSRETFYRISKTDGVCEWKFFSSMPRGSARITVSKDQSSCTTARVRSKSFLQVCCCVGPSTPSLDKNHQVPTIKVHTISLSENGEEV
Sequence of Alpha-1D adrenergic receptor (Homo sapiens) (P25100 whole entry): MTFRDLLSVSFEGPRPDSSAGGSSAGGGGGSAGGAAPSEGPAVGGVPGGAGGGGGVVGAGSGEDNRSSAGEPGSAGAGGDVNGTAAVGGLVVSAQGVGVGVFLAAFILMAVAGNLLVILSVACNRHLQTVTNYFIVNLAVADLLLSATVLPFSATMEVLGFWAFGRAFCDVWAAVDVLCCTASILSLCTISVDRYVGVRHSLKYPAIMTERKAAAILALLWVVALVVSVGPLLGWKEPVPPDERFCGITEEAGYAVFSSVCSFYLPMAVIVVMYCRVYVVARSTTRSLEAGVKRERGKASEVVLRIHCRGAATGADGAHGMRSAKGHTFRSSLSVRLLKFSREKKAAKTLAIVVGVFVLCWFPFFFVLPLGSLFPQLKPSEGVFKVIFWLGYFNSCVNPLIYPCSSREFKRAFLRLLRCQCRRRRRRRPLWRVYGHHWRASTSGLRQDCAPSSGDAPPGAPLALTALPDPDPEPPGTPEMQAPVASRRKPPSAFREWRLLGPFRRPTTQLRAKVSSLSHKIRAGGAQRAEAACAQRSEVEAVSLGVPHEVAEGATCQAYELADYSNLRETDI
Sequence of Cannabinoid receptor 2 (Homo sapiens) (P34972 whole entry): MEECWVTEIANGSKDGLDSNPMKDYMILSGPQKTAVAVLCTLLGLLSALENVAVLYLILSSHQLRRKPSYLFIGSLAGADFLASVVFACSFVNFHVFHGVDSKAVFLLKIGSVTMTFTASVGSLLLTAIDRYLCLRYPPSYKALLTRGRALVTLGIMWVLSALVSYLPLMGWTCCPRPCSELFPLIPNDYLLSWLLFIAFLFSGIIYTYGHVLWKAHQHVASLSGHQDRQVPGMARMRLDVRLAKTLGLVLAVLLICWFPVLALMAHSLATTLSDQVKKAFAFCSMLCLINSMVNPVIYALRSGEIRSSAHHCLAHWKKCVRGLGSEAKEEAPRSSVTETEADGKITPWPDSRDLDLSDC
Sequence of Alpha-2C adrenergic receptor (Homo sapiens) (P18825 whole entry): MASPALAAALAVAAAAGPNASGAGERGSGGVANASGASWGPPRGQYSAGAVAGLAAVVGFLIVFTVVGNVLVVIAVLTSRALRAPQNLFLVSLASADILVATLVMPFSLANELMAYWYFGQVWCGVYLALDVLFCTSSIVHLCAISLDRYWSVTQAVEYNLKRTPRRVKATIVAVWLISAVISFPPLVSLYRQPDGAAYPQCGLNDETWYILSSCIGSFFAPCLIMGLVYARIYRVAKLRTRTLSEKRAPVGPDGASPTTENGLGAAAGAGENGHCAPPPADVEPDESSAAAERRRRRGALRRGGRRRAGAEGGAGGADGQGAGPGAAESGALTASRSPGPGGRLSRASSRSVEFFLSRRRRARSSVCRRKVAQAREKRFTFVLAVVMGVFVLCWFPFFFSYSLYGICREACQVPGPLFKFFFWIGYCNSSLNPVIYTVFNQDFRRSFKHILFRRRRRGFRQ
Sequence of Alpha-1B adrenergic receptor (Homo sapiens) (P35368 whole entry): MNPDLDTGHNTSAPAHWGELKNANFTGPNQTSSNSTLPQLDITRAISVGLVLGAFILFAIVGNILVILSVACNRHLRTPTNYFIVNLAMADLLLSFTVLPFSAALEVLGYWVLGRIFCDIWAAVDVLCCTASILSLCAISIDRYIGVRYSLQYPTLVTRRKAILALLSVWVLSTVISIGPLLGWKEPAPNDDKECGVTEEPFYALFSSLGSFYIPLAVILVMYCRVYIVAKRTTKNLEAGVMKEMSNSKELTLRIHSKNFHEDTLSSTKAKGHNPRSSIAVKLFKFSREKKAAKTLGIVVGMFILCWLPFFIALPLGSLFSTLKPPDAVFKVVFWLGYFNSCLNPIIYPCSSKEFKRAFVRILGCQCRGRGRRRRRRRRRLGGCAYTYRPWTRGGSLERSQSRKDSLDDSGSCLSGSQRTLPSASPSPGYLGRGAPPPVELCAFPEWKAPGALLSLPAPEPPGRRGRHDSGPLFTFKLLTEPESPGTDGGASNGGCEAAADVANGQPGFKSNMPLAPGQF
Sequence of Melanin-concentrating hormone receptor 2 (Homo sapiens) (Q969V1 whole entry): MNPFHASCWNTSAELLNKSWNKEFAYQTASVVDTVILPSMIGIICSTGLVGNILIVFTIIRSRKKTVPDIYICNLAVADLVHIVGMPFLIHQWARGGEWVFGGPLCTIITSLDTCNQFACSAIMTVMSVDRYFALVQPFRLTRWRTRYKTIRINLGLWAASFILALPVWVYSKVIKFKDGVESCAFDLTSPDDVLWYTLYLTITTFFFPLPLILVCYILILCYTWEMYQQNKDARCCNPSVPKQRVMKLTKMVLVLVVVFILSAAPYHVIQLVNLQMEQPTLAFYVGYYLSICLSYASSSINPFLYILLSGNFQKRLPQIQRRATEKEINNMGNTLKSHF
Sequence of Type-1 angiotensin II receptor (Homo sapiens) (P30556 whole entry): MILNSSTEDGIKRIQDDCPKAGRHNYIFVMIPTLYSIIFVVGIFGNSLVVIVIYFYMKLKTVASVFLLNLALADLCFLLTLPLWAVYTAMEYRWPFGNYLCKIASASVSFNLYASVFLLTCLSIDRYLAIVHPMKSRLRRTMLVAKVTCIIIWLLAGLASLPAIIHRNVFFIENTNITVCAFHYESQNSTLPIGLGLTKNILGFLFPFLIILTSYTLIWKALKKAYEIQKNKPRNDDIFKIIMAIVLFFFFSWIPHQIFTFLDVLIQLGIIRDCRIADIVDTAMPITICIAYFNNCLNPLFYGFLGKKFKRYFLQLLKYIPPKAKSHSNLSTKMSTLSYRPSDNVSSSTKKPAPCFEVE
Sequence of Glucagon-like peptide 1 receptor (Homo sapiens) (P43220 whole entry): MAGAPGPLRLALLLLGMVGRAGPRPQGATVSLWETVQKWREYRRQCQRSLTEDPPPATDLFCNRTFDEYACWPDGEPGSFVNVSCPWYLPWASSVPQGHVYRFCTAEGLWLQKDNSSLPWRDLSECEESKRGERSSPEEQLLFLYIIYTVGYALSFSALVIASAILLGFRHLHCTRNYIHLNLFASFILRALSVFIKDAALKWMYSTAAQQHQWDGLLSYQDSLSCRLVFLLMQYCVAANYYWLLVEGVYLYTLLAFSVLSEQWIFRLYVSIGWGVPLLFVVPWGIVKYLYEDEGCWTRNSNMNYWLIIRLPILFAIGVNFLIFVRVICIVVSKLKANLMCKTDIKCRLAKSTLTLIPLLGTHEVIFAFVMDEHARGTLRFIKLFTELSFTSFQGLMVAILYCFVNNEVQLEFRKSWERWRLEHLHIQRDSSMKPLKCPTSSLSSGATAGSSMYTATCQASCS
Sequence of Beta-1 adrenergic receptor (Homo sapiens) (P08588 whole entry, looked up): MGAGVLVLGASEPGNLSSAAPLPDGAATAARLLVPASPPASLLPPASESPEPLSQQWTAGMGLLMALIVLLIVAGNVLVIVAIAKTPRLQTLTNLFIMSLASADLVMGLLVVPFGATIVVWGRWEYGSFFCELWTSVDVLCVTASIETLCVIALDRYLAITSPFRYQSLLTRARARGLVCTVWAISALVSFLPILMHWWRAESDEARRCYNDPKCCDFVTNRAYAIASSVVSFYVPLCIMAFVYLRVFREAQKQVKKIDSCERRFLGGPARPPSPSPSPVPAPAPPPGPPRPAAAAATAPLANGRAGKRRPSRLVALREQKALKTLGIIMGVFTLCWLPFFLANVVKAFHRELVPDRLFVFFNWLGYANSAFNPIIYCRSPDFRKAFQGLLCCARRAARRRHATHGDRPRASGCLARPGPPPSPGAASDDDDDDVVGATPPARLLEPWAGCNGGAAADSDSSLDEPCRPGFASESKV
Sequence of Pituitary adenylate cyclase-activating polypeptide type I receptor (Homo sapiens) (P41586 21-468 limits assumed): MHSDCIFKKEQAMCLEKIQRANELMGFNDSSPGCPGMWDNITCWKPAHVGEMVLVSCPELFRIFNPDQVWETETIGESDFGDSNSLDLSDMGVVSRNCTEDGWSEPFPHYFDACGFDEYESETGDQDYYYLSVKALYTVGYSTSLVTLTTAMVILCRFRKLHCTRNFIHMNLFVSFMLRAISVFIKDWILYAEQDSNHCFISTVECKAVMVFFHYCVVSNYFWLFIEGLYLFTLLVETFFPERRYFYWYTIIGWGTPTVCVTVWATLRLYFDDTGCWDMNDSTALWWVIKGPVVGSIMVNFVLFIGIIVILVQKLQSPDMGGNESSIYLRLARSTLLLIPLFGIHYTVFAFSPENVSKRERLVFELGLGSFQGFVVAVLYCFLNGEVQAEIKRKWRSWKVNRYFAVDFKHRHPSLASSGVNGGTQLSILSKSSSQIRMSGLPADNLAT

For the compound `CN(C)C1CCN(c2cc(-c3ccccc3)nc3ccnn23)C1` (racemic), the outcome in [1] and in assay [2] was Active. Besides, the outcome in assay [3] was inactive.
Regarding `CN(C)[C@@H]1CCN(c2cc(-c3ccccc3)nc3ccnn23)C1` [(R)-ZINC-3573], the outcome in [4], in [5], in assay [6], in assay [8], in assay [9] and in assay [10] was inactive. Besides, the result in assay [12], in assay [13], in [14], in assay [15], in [16] and in [17] was inactive. In addition, the outcome in [18], in assay [19], in assay [21], in [22], in [23] and in assay [24] was inactive. Further, the result in assay [25], in assay [26] and in assay [27] was inactive. The EC50 in [7] (read-out: EC50) is 0.74 µM; in assay [11] (read-out: EC50), 1 µM. The outcome in assay [20] was Active.
Regarding `CN1CC[C@@]23CCCC[C@@H]2[C@@H]1Cc1ccc(O)cc13` [DEXTRORPHAN], the result (in the assay with HTLA [28]; in assay [30]) was inactive. Moreover, the EC50 in [7] (read-out: EC50) was 4.3 µM; in assay [7] (read-out: pEC50 (converted)), 4.17 µM; in assay [11] (read-out: EC50), 6 µM; in assay [11] (read-out: pEC50 (converted)), 3.89 µM. Moreover, the outcome (in the assay with HTLA [29]; in [31]) was Active.
Consider `CN1CC[C@]23c4c5ccc(O)c4O[C@H]2[C@@H](O)C=C[C@H]3[C@H]1C5` [MORPHINE], for which the outcome (in the assay on HTLA [28]; in assay [3]; in assay [32]) was inactive. In addition, the EC50 in assay [7] (read-out: EC50) was 6.4 µM; in assay [7] (read-out: pEC50 (converted)) it was 6.17 µM; in assay [11] (read-out: EC50), 7 µM. For the same compound, the result (in assay [1]; in [20]; with HTLA [29]) was Active.

(Values after ChEMBL document CHEMBL5661985, “In silico design of novel probes for the atypical opioid receptor MRGPRX2” (Nat Chem Biol, 2017).)
